Experimental data taken from ChEMBL document CHEMBL4265992, “Noncovalent Inhibitors of Mosquito Acetylcholinesterase 1 with Resistance-Breaking Potency” (J Med Chem, 2018).
Activity calls are given as the source filed them. The calls are words filed in the database; no cut-off is given here.

How the values were obtained:
Acetylcholinesterase [1] = target: Acetylcholinesterase (Anopheles gambiae, UniProt Q869C3, G122S); assay: Inhibition of recombinant Anopheles gambiae AChE1 G122S mutant expressed in sf9 insect cells using acetylthiocholine iodide as substrate measured over 60 secs by Ellman assay
Method in brief: (§1)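 Enzyme source: secreted, non-purified recombinant protein in growth medium. Ellman assay at 30 °C in 0.1 M phosphate buffer pH 7.4 containing 0.2 mM DTNB and 1 mM acetylthiocholine iodide. Absorbance at 412 nm was followed over 60 s after substrate addition, immediately after inhibitor. Activity was expressed relative to the mean slope of eight uninhibited controls per plate.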

[2] = Selectivity ratio of IC50 for recombinant human AChE to IC50 for recombinant Anopheles gambiae AChE1
Method in brief: (§2)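 Ratio = IC50 for hAChE divided by the higher of the IC50 values for AaAChE1 and AgAChE1. All IC50 values came from the Ellman assay with secreted recombinant enzymes.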

Aedes aegypti [3] = assay: Insecticidal activity against five day old female adult Aedes aegypti Mombasa assessed as mortality at 4.26 ug administered topically measured after 24 hrs relative to control; type: functional
Method in brief: (§3)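 Mosquitoes were reared at 27–28 °C, ~80% humidity, on a 12/12 h light cycle. Insects were chilled on a −20 °C plate. 0.1 µl of compound in acetone was applied to the upper pronotum. Negative control was acetone alone. Afterwards mosquitoes were given glucose and kept in the insectary. Mortality was scored at 24 h, Abbott-corrected when control mortality exceeded 5%. Runs with control mortality ≥20% were discarded.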

Aedes aegypti [4] = assay: Insecticidal activity against five day old female adult Aedes aegypti Mombasa assessed as mortality rate at 60.4 ng administered via micro-injection measured after 48 hrs relative to control; type: functional
Method in brief: (§4)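 Test compounds were made up at 100 mM in acetone, then diluted in mosquito saline (5% acetone final; 4.3% for propoxur). 23 nl was injected into the thoracic cavity of anesthetized females. Negative control was saline with matching acetone. Mosquitoes were then given glucose. Mortality was read at 24 and 48 h, Abbott-corrected when control mortality exceeded 5%. Runs with control mortality ≥20% were discarded.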

Aedes aegypti [5] = assay: Insecticidal activity against five day old female adult Aedes aegypti Mombasa assessed as mortality rate at 60.4 ng administered via micro-injection measured after 24 hrs relative to control; type: functional; method in brief: as §4
Acetylcholinesterase [6] = target: T1, Acetylcholinesterase (Homo sapiens, UniProt P22303); assay: Inhibition of recombinant human AChE using acetylthiocholine iodide as substrate measured over 60 secs by Ellman assay; method in brief: as §1
[7] = Selectivity ratio of IC50 for recombinant human AChE to IC50 for recombinant Aedes aegypti AChE1; method in brief: as §2
Acetylcholinesterase [8] = target: Acetylcholinesterase (Anopheles gambiae, UniProt Q869C3); assay: Inhibition of recombinant Anopheles gambiae AChE1 expressed in sf9 insect cells using acetylthiocholine iodide as substrate measured over 60 secs by Ellman assay; method in brief: as §1
Acetylcholinesterase [9] = target: Acetylcholinesterase (Aedes aegypti, UniProt Q6A2E2); assay: Inhibition of recombinant Aedes aegypti AChE1 expressed in sf9 insect cells using acetylthiocholine iodide as substrate measured over 60 secs by Ellman assay; method in brief: as §1
[10] = target: Acetylcholinesterase (Aedes aegypti) (UniProt Q6A2E2); assay: Inhibition of recombinant Aedes aegypti AChE1 expressed in sf9 insect cells at 1 mM using acetylthiocholine iodide as substrate measured over 60 secs by Ellman assay
Acetylcholinesterase [11] = target: T1, Acetylcholinesterase; assay: Inhibition of recombinant human AChE at 1 mM using acetylthiocholine iodide as substrate measured over 60 secs by Ellman assay; conditions: 1 min, 1000 µM
[12] = target: Acetylcholinesterase (Anopheles gambiae) (UniProt Q869C3); assay: Inhibition of recombinant Anopheles gambiae AChE1 expressed in sf9 insect cells at 1 mM using acetylthiocholine iodide as substrate measured over 60 secs by Ellman assay
[13] = tested on: Acetylcholinesterase (Anopheles gambiae), Q869C3 [G122S]; assay: Inhibition of recombinant Anopheles gambiae AChE1 G122S mutant expressed in sf9 insect cells at 1 mM using acetylthiocholine iodide as substrate measured over 60 secs by Ellman assay
Aedes aegypti [14] = assay: Insecticidal activity against five day old female adult Aedes aegypti Mombasa assessed as mortality rate at 21 ng administered via micro-injection measured after 24 hrs relative to control; type: functional; method in brief: as §4
Aedes aegypti [15] = assay: Insecticidal activity against topically dosed female adult Aedes aegypti assessed as mortality measured after 24 hrs; type: functional; method in brief: as §3
Aedes aegypti [16] = assay: Insecticidal activity against five day old female adult Aedes aegypti Mombasa assessed as mortality rate at 53.6 ng administered via micro-injection measured after 48 hrs relative to control; type: functional; method in brief: as §4
Aedes aegypti [17] = assay: Insecticidal activity against five day old female adult Aedes aegypti Mombasa assessed as mortality rate at 53.6 ng administered via micro-injection measured after 24 hrs relative to control; type: functional; method in brief: as §4
Aedes aegypti [18] = assay: Insecticidal activity against five day old female adult Aedes aegypti Mombasa assessed as mortality rate at 52.7 ng administered via micro-injection measured after 48 hrs relative to control; type: functional; method in brief: as §4
Aedes aegypti [19] = assay: Insecticidal activity against five day old female adult Aedes aegypti Mombasa assessed as mortality rate at 52.7 ng administered via micro-injection measured after 24 hrs relative to control; type: functional; method in brief: as §4
Aedes aegypti [20] = assay: Insecticidal activity against five day old female adult Aedes aegypti Mombasa assessed as mortality rate at 57.3 ng administered via micro-injection measured after 48 hrs relative to control; type: functional; method in brief: as §4
Aedes aegypti [21] = assay: Insecticidal activity against five day old female adult Aedes aegypti Mombasa assessed as mortality rate at 57.3 ng administered via micro-injection measured after 24 hrs relative to control; type: functional; method in brief: as §4
Anopheles gambiae = assay: Insecticidal activity against five day old female adult Anopheles gambiae Kisumu assessed as mortality at 4.26 ug administered topically measured after 24 hrs relative to control; type: functional; method in brief: as §3
Aedes aegypti [22] = assay: Insecticidal activity against topically dosed five day old female adult Aedes aegypti Mombasa assessed as mortality measured after 24 hrs; type: functional; method in brief: as §3

Structure (SMILES)	IC50 (Acetylcholinesterase [1])	Ratio IC50 [2]	IC50 (Acetylcholinesterase [6])	Ratio IC50 [7]	IC50 (Acetylcholinesterase [8])	IC50 (Acetylcholinesterase [9])	also measured
CCN1CCN(C2CCN(C(=O)COc3ccc(-c4ccc([N+](=O)[O-])cc4)cc3)CC2)CC1	0.13 µM	19	2.1 µM	19	0.08 µM	0.11 µM	mortality (Aedes aegypti [3]): 31%; mortality (Aedes aegypti [4]): 69%; mortality (Aedes aegypti [5]): 64%
O=C(COc1ccc(-c2ccccc2)cc1)N1CCOCC1	–	–	–	–	–	–	inhibition [10]: inactive; inhibition (INH) (Acetylcholinesterase [11]): Not Active; inhibition [12]: inactive; inhibition [13]: inactive
O=C(COc1ccc(-c2ccccc2)cc1)N1CCC(N2CCOCC2)CC1	> 200 µM	–	93 µM	–	> 200 µM	> 200 µM	–
CCN1CCN(CCCNC(=O)COc2ccc(-c3ccccc3)cc2)CC1	16 µM	32	113 µM	32	3.5 µM	3.3 µM	–
CCN1CCN(C2CCN(C(=O)COc3ccc(I)cc3)CC2)CC1	6.2 µM	5.6	20 µM	5.6	3.6 µM	1.5 µM	–
CNC(=O)Oc1ccccc1OC(C)C [PROPOXUR]	–	–	–	–	–	–	mortality (Aedes aegypti [14]): 85%; LD50 (Aedes aegypti [15]): 0.0054 µg
CNC(=O)Oc1cccc2c1OC(C)(C)O2 [BENDIOCARB]	–	–	–	–	–	–	LD50 (Aedes aegypti [15]): 0.0018 µg
CCN1CCN(C(=O)COc2ccc(-c3ccccc3)cc2)CC1	> 200 µM	–	> 200 µM	–	> 200 µM	> 200 µM	–
O=C(COc1ccc(-c2ccccc2)cc1)N1CCC(N2CCCCC2)CC1	4.2 µM	1.2	4.6 µM	1.2	3.8 µM	4 µM	–
CN1CCN(C2CCN(C(=O)COc3ccc(-c4ccccc4)cc3)CC2)CC1	0.54 µM	40	10 µM	40	0.24 µM	0.25 µM	mortality (Aedes aegypti [16]): 66%; mortality (Aedes aegypti [17]): 58%
CN1CCN(CCCNC(=O)COc2ccc(-c3ccccc3)cc2)CC1	39 µM	8.8	115 µM	8.8	13 µM	12 µM	–
COc1ccc(-c2ccc(OCC(=O)NCCCN3CCCCC3)cc2)cc1	5.2 µM	3.1	14 µM	3.1	4.5 µM	3.9 µM	–
CCN1CCN(C2CCN(C(=O)COc3ccc(-c4ccc(OC)cc4)cc3)CC2)CC1	0.96 µM	45	18 µM	45	0.4 µM	0.23 µM	–
COc1ccc(-c2ccc(OCC(=O)NCCCN3CCN(C)CC3)cc2)cc1	33 µM	7.6	190 µM	7.6	25 µM	16 µM	–
CCN1CCN(CCCNC(=O)COc2ccc(I)cc2)CC1	95 µM	1.2	87 µM	1.2	43 µM	72 µM	–
CCN1CCN(CCCNC(=O)COc2ccc(-c3ccc(OC)cc3)cc2)CC1	20 µM	19	110 µM	19	5.8 µM	3.8 µM	–
O=C(COc1ccc(-c2ccccc2)cc1)NCCCN1CCCCC1	23 µM	5.7	57 µM	5.7	10 µM	9.9 µM	–
CN1CCN(CCCNC(=O)COc2ccc(I)cc2)CC1	128 µM	1.2	138 µM	1.2	114 µM	112 µM	–
O=C(COc1ccc(-c2ccccc2)cc1)N1CCCCC1	–	–	–	–	–	–	inhibition [10]: inactive; inhibition (INH) (Acetylcholinesterase [11]): Not Active; inhibition [12]: inactive; inhibition [13]: inactive
O=C(COc1ccc(I)cc1)NCCCN1CCCCC1	31 µM	0.3	13 µM	0.3	44 µM	36 µM	–
CCN1CCN(C2CCN(C(=O)COc3ccc4c(c3)CCC4=O)CC2)CC1	0.38 µM	16	4.9 µM	16	0.29 µM	0.2 µM	mortality (Aedes aegypti [18]): 64%; mortality (Aedes aegypti [3]): 50%; mortality (Aedes aegypti [19]): 58%
CCN1CCN(C2CCN(C(=O)COc3ccc(-c4ccccc4)cc3)CC2)CC1	–	–	–	–	–	0.22 µM	–
CCN1CCN(C2CCN(C(=O)COc3ccc(-c4ccccc4F)cc3)CC2)CC1	0.71 µM	79	19 µM	79	0.24 µM	0.22 µM	mortality (Aedes aegypti [20]): 56%; mortality (Aedes aegypti [21]): 55%; mortality (Anopheles gambiae): 88%; mortality (Aedes aegypti [3]): 75%; LD50 (Aedes aegypti [22]): 2.13 µg
